From ChEMBL document CHEMBL1806449, “A class of Trp-Trp-AA-OBzl: Synthesis, in vitro anti-proliferation/in vivo anti-tumor evaluation, intercalation-mechanism investigation and 3D QSAR analysis” (Eur J Med Chem, 2011)
Peptide text beside a SMILES is read from it. * marks the point of attachment. OBn = c1ccc(CO*)cc1

Key:
K562 = experiment: Antiproliferative activity against human K562 cells after 48 hrs by MTT assay; format: functional, cell-based; conditions: K562, 48 h
Mus musculus [1] = experiment: Toxicity in ICR mouse xenografted with mouse S180 cells assessed as effect on brain weight at 8.9 umol/kg; format: organism-based, CCRF S-180; conditions: in vivo
Outline: (§1)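 S180-bearing male ICR mice (10–12 weeks; 1×10^7 cells s.c. right oxter; 12 per group), daily i.p. 8.9 µmol/kg for seven days starting 24 h after implantation; NS, cytarabine and doxorubicin controls; liver, brain, kidney weights, spleen index and body-weight gain recorded.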

Mus musculus [2] = experiment: Acute toxicity in ICR mouse assessed as tetanus at 500 mg/kg, ip administered qd for 7 days; format: organism-based; set-up: dose 500 mg/kg, route intraperitoneal; conditions: in vivo, 168 h
Mus musculus [3] = experiment: Toxicity in ICR mouse xenografted with mouse S180 cells assessed as effect on kidney weight at 8.9 umol/kg; format: organism-based, CCRF S-180; conditions: in vivo; outline: as §1
Mus musculus [4] = experiment: Acute toxicity in ICR mouse assessed as jumping at 500 mg/kg, ip administered qd for 7 days; format: organism-based; set-up: dose 500 mg/kg, route intraperitoneal; conditions: in vivo, 168 h
B16 = experiment: Antiproliferative activity against mouse B16 cells after 48 hrs by MTT assay; format: functional, cell-based; conditions: B16, 48 h
Mus musculus [5] = experiment: Acute toxicity in ICR mouse assessed as twitch at 500 mg/kg, ip administered qd for 7 days; format: organism-based; set-up: dose 500 mg/kg, route intraperitoneal; conditions: in vivo, 168 h
Mus musculus [6] = experiment: Toxicity in ICR mouse xenografted with mouse S180 cells assessed as increase in spleen index at 8.9 umol/kg; format: organism-based, CCRF S-180; conditions: in vivo; outline: as §1
H22 = experiment: Antiproliferative activity against mouse H22 cells after 48 hrs by MTT assay; format: functional, cell-based; conditions: H22, 48 h
Mus musculus [7] = experiment: Toxicity in ICR mouse xenografted with mouse S180 cells assessed as effect on liver weight at 8.9 umol/kg; format: organism-based, CCRF S-180; conditions: in vivo; outline: as §1
CCRF S-180 [8] = experiment: Antiproliferative activity against mouse S180 cells after 48 hrs by MTT assay; format: functional, cell-based; conditions: CCRF S-180, 48 h
Mus musculus [9] = experiment: Acute toxicity in ICR mouse assessed as supination at 500 mg/kg, ip administered qd for 7 days; format: organism-based; set-up: dose 500 mg/kg, route intraperitoneal; conditions: in vivo, 168 h
CCRF S-180 [10] = experiment: Antitumor activity against mouse S180 cells xenografted in ICR mouse assessed as tumor growth inhibition at 8.9 umol/kg, ip administered 1 day after tumor inoculation qd for 7 days; format: functional; conditions: CCRF S-180, ip, read-out: GI
Outline: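 Male ICR mice 10–12 weeks; S180 from ascites serially transplanted weekly; 1×10^7 viable cells in 0.2 ml NS implanted s.c. at right oxter; 24 h later randomized (10 per group); daily i.p. 8.9, 0.89 or 0.089 µmol/kg/day in 0.2 ml NS, 7 days; NS and cytarabine controls; sacrificed 24 h after last dose; inhibition % = [1−(Tw/Cw)]×100.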

Mus musculus [11] = experiment: Acute toxicity in ICR mouse assessed as tremors at 500 mg/kg, ip administered qd for 7 days; format: organism-based; set-up: dose 500 mg/kg, route intraperitoneal; conditions: in vivo, 168 h
Mus musculus [12] = experiment: Toxicity in ICR mouse xenografted with mouse S180 cells assessed as increase in body weight at 8.9 umol/kg; format: organism-based, CCRF S-180; conditions: in vivo; outline: as §1
Mus musculus [13] = experiment: Acute toxicity in ICR mouse assessed as mortality at 500 mg/kg, ip administered qd for 7 days; format: organism-based; set-up: dose 500 mg/kg, route intraperitoneal; conditions: in vivo, 168 h
Mus musculus [14] = experiment: Acute toxicity in ICR mouse assessed as apparent changes in any organ at 500 mg/kg, ip administered qd for 7 days; format: organism-based; set-up: dose 500 mg/kg, route intraperitoneal; conditions: in vivo, 168 h
[15] = Acute toxicity in ip dosed ICR mouse assessed as lethal dose; format: organism-based; conditions: in vivo
Outline: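 Male ICR mice, 24 weeks old, got a single i.p. injection of 500 mg/kg in 0.2 ml NS (normal saline). They were watched for 7 days for neurotoxic behaviour (tremor, twitch, jumping, tetanus, supination) and for death.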

HepG2 = experiment: Antiproliferative activity against human HepG2 cells after 48 hrs by MTT assay; format: functional, cell-based; conditions: HepG2, 48 h

SMILES	IC50 (K562) [µM]	Activity (Mus musculus [1]) [g]	Activity (Mus musculus [2])	Activity (Mus musculus [3]) [g]	Activity (Mus musculus [4])	IC50 (B16) [µM]	Activity (Mus musculus [5])	Activity (Mus musculus [6])	IC50 (H22) [µM]	Activity (Mus musculus [7]) [g]	IC50 (CCRF S-180 [8]) [µM]	Activity (Mus musculus [9])	inhibition in vivo at 8.9 µmol/kg (CCRF S-180 [10]) [%]	Activity (Mus musculus [11])	Activity (Mus musculus [12]) [g]	Activity (Mus musculus [13])	Activity (Mus musculus [14])	LD50 [15] [mg/kg]	IC50 (HepG2) [µM]
C[C@H](NC(=O)[C@H](Cc1c[nH]c2ccccc12)NC(=O)[C@@H](N)Cc1c[nH]c2ccccc12)C(=O)OCc1ccccc1 (H-Trp-Trp-Ala-OBn)	18.4	0.27	Non-toxic	0.16	Non-toxic	23	Non-toxic	7.59	20.8	1.77	18.5	Non-toxic	50	Non-toxic	9.5	Non-toxic	Non-toxic	> 500	20.1
NC(=O)C[C@H](NC(=O)[C@H](Cc1c[nH]c2ccccc12)NC(=O)[C@@H](N)Cc1c[nH]c2ccccc12)C(=O)OCc1ccccc1 (H-Trp-Trp-Asn-OBn)	16.3	0.27	Non-toxic	0.16	Non-toxic	21.3	Non-toxic	7.81	18.7	1.82	15.5	Non-toxic	50.6	Non-toxic	9.96	Non-toxic	Non-toxic	> 500	17.9
NC(=O)CC[C@H](NC(=O)[C@H](Cc1c[nH]c2ccccc12)NC(=O)[C@@H](N)Cc1c[nH]c2ccccc12)C(=O)OCc1ccccc1 (H-Trp-Trp-Gln-OBn)	8.86	0.27	Non-toxic	0.16	Non-toxic	12	Non-toxic	7.96	10.7	1.81	8.74	Non-toxic	72	Non-toxic	9.89	Non-toxic	Non-toxic	> 500	10.2
N[C@@H](Cc1c[nH]c2ccccc12)C(=O)N[C@@H](Cc1c[nH]c2ccccc12)C(=O)N[C@@H](CCC(=O)O)C(=O)OCc1ccccc1 (H-Trp-Trp-Glu-OBn)	11	0.27	Non-toxic	0.17	Non-toxic	20.8	Non-toxic	7.92	13.7	1.86	13.4	Non-toxic	55.3	Non-toxic	9.94	Non-toxic	Non-toxic	> 500	21
N[C@@H](Cc1c[nH]c2ccccc12)C(=O)N[C@@H](Cc1c[nH]c2ccccc12)C(=O)NCC(=O)OCc1ccccc1 (H-Trp-Trp-Gly-OBn)	16.2	0.27	Non-toxic	0.16	Non-toxic	24.3	Non-toxic	8.11	22.4	1.8	19.5	Non-toxic	56.6	Non-toxic	9.77	Non-toxic	Non-toxic	> 500	17.8
